# Measured values taken from ChEMBL document CHEMBL1165987, “Cyclic tripeptides from the halotolerant fungus Aspergillus sclerotiorum PT06-1” (2010).
# Activity calls are given as the source filed them. No cut-off for these calls is given here.
# Columns and labels:
# Escherichia coli = test: Antimicrobial activity against Escherichia coli after 24 hrs by agar dilution method; format: functional, organism-based
# Method in brief: (§1)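 Each organism was tested separately by agar dilution. The MIC was recorded as the read-out and given in µM.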
# A549 = test: Cytotoxicity against human A549 cells after 24 hrs by SRB method; format: functional, cell-based
# Staphylococcus aureus = test: Antimicrobial activity against Staphylococcus aureus after 24 hrs by agar dilution method; format: functional, organism-based; method in brief: as §1
# HL-60 = test: Cytotoxicity against human HL60 cells after 72 hrs by MTT assay; format: functional, cell-based
# Candida albicans = test: Antimicrobial activity against Candida albicans after 24 hrs by agar dilution method; format: functional; method in brief: as §1
SMILES,MIC (Escherichia coli),MIC (Staphylococcus aureus),MIC (Candida albicans) [µM],inhibition (A549),inhibition (HL-60)
C/C=C/C=C/C=C/C(=O)N[C@H]1CCCNC(=O)[C@H](C)NC(=O)[C@H](C(C)C)N(C)C1=O,inactive,inactive,30,inactive,inactive
C/C=C/C=C/C=C/C(=O)N[C@H]1CCCNC(=O)[C@H](C)N(C)C(=O)[C@H](C(C)C)NC1=O [SCLEROTIOTIDE A],inactive,inactive,7.5,inactive,inactive
CC(C)[C@H]1C(=O)N(C)[C@@H](C)C(=O)NCCC[C@H](NC(=O)/C=C/C=C/[C@@H](O)[C@@H](C)O)C(=O)N1C [SCLEROTIOTIDE I],inactive,inactive,6.7,inactive,inactive

# Second part, led by results:
MIC (Escherichia coli),MIC (Staphylococcus aureus),MIC (Candida albicans) [µM],SMILES,inhibition (A549),inhibition (HL-60)
inactive,inactive,3.8,C/C=C/C=C/C(=O)N[C@H]1CCCNC(=O)[C@H](C)N(C)C(=O)[C@H](C(C)C)N(C)C1=O [SCLEROTIOTIDE B],inactive,inactive
inactive,inactive,30,CC(C)[C@H]1C(=O)N(C)[C@@H](C)C(=O)NCCC[C@H](NC(=O)/C=C/C=C/C=O)C(=O)N1C [SCLEROTIOTIDE F],inactive,inactive
